Results on 37 molecules are retold here after ChEMBL document CHEMBL1157101, “A series of alpha-heterocyclic carboxaldehyde thiosemicarbazones inhibit topoisomerase IIalpha catalytic activity” (J Med Chem, 2010).

One assay deals with HeLa. Put plainly: Antiproliferative activity against human HeLa cells after 72 hrs by sulforhodamine B assay. The class given is functional, cell-based. A digest of the protocol: (§1)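 Cells seeded and exposed in triplicate to graded compound concentrations for 72 h. Suspension cells read by MTT conversion to coloured product; adherent cells read by sulforhodamine B. IC50 (50% growth inhibition versus untreated control) derived by the Logit method.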

Another assay relates to SGC-7901. Kind of assay: Antiproliferative activity against human SGC7901 cells after 72 hrs by sulforhodamine B assay. The class given is functional, cell-based. Particulars: SGC-7901, 72 h. Put shortly: as §1
A general note: Sulforhodamine B stains cellular protein and so reports cell mass.

Another assay relates to HL-60. Kind of assay: Antiproliferative activity against human HL60 cells after 72 hrs by sulforhodamine B assay. Format: functional, cell-based. The note with it: HL-60, 72 h, in the assay text read “MTT assay” for “sulforhodamine B assay”. Put shortly: as §1
The test system of a further assay is HT-29. Put plainly: Antiproliferative activity against human HT-29 cells after 72 hrs by sulforhodamine B assay. Particulars: HT-29, 72 h. Format: functional, cell-based. A digest of the protocol:
as §1

Assay [1] concerns the target DNA topoisomerase 2-alpha (Homo sapiens, UniProt P11388). Put plainly: Inhibition of human topoisomerase 2 alpha-mediated decatenation of kDNA at 100 uM after 15 mins.
Assay [2] in a line: Antiproliferative activity against human K562/A02 cells after 72 hrs by sulforhodamine B assay. Format: functional, cell-based. Particulars: K562/A02, 72 h, in the assay text read “MTT assay” for “sulforhodamine B assay”. A digest of the protocol:
as §1

A short description of assay [3]: Antiproliferative activity against human MCF7/ADR cells after 72 hrs by sulforhodamine B assay. Particulars: NCI/ADR-RES. The class given is functional, cell-based. Put shortly: as §1
Assay [4] in a line: Antiproliferative activity against human KB/VCR cells after 72 hrs by sulforhodamine B assay. Format: functional, cell-based. Put shortly: as §1
Another assay has as its system KB. Put plainly: Antiproliferative activity against human KB cells after 72 hrs by sulforhodamine B assay. Format: functional, cell-based. A digest of the protocol:
as §1

Structures can show the parent of a compound that is named as a salt. Activity calls are given as the source filed them. No cut-off for these calls is given here.

Chain of DNA topoisomerase 2-alpha (P11388 whole entry): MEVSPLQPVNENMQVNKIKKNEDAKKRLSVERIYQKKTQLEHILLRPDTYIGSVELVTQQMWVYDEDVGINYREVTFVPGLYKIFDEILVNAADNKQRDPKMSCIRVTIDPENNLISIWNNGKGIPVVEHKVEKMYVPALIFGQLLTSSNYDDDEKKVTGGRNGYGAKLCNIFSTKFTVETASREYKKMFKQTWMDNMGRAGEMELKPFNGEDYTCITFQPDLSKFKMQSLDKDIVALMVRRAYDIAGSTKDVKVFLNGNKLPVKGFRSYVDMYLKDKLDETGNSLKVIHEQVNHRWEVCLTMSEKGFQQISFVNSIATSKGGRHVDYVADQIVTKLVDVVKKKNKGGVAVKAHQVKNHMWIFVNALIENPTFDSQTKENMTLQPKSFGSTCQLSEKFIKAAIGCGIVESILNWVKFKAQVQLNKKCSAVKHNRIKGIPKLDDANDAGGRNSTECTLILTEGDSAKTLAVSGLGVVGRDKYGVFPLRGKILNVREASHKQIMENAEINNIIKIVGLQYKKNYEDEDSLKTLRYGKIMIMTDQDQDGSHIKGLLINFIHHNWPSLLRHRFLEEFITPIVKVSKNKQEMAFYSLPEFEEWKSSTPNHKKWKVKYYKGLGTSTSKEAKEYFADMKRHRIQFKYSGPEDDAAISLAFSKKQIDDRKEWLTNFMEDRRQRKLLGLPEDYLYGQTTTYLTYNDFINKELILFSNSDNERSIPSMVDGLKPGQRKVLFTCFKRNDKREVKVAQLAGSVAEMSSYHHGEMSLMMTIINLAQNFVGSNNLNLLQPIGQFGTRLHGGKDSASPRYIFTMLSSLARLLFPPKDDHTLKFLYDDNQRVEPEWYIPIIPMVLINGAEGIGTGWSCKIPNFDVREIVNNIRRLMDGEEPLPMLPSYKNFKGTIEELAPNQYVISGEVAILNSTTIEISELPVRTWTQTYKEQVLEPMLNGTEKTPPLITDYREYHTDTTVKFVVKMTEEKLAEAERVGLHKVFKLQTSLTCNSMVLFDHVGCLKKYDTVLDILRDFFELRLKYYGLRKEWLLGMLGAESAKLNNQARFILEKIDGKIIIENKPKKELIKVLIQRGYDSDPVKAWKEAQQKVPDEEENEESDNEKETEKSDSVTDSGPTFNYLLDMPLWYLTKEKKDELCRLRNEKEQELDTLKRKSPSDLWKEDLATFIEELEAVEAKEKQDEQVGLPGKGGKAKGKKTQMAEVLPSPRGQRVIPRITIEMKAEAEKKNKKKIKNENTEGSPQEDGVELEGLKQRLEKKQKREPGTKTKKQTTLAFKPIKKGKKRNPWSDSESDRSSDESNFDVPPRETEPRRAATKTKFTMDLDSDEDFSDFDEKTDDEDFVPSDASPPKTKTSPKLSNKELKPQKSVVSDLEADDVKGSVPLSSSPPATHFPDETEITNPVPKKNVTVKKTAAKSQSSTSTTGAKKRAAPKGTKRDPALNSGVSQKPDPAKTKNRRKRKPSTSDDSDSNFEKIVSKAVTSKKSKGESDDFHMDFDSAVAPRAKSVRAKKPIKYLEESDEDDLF

With `COc1ccc(C)cc1NC(=S)N/N=C/c1ccc2ccccc2n1`, the IC50 in the assay with HeLa, in the assay on SGC-7901, in the assay with HL-60 and in the assay on HT-29 was above 100 µM in each case.
Consider `COc1ccccc1NC(=S)N/N=C/c1ccc2ccccc2n1`, for which the IC50 (commonly the midpoint of a concentration-inhibition curve) was above 100 µM in the assay with HeLa, above 100 µM in the assay with SGC-7901, 91.7 µM with HL-60 and above 100 µM in the assay with HT-29.
In the case of `CN(C)C(=S)N/N=C/c1cc2cccnc2s1`, the half-maximal inhibitory concentration (IC50) is 48.4 µM in the assay with HeLa, 21.4 µM with SGC-7901, above 100 µM in the assay on HL-60 and 13.4 µM in the assay with HT-29. The “inhibition (active/not active)” value in assay [1] is “Active”.
Turning to `S=C(NCc1ccccc1)N/N=C/c1ccc2ccccc2n1`, the IC50 in the assay with HeLa amounted to 62.8 µM; with SGC-7901, 53.7 µM; in the assay on HL-60 it was 21.9 µM; in the assay on HT-29 it was 75.7 µM.
On to `Cc1ccccc1NC(=S)N/N=C/c1ccc2ccccc2n1`, for which the concentration for half-maximal inhibition (IC50) is above 100 µM in the assay with HeLa, above 100 µM with SGC-7901, 73.2 µM in the assay with HL-60 and 42.2 µM with HT-29. Besides, the “inhibition (active/not active)” value in assay [1] is “inactive”.
`S=C(N/N=C/c1ccc2ccccc2n1)Nc1ccccc1Br`: the IC50 in the assay on HeLa, with SGC-7901, with HL-60 and with HT-29 was above 100 µM throughout.
Take `NC(=S)N/N=C/c1nc2ccccc2s1`: the IC50 in the assay on HeLa was 5.35 µM; in the assay with SGC-7901 it was above 100 µM; in the assay with HL-60, above 100 µM; with HT-29, above 100 µM. Moreover, in assay [1], the “inhibition (active/not active)” value is “inactive”.
Regarding `CC(C)c1cccc(C(C)C)c1NC(=S)N/N=C/c1ccc2ccccc2n1`, the IC50 in the assay with HeLa came to 16.4 µM; in the assay on SGC-7901, 23.5 µM; in the assay with HL-60 it was 19.5 µM; with HT-29, 20.7 µM.
In the case of `S=C(N/N=C/c1ccc2ccccc2n1)Nc1ccc(Cl)cc1`, the IC50 was above 100 µM in the assay on HeLa, 87.6 µM in the assay with SGC-7901, above 100 µM in the assay on HL-60 and 97.2 µM in the assay on HT-29.
As to `Fc1ccccc1NC(=S)N/N=C/c1ccc2ccccc2n1`, the half-maximal inhibitory concentration (IC50) in the assay on HeLa, with SGC-7901, with HL-60 and with HT-29 was above 100 µM in each case.
Take `NC(=S)N/N=C/c1cnc2ccccc2n1`: the IC50 with HeLa, in the assay on SGC-7901, in the assay on HL-60 and with HT-29 was above 100 µM in each case.
As to `Cc1csc2sc(/C=N/NC(N)=S)c(C)c12`, the IC50 in the assay on HeLa was 1.12 µM; in the assay on SGC-7901, above 100 µM; with HL-60 it was above 100 µM; in the assay with HT-29, 57.5 µM. For the same molecule, the “inhibition (active/not active)” value in assay [1] was “inactive”.
For `FC(F)(F)c1ccc(NC(=S)N/N=C/c2ccc3ccccc3n2)cc1`, the IC50 is 59.1 µM in the assay with HeLa, 72.2 µM in the assay with SGC-7901, 34.9 µM in the assay on HL-60 and 63.9 µM in the assay with HT-29.
For `Cc1ccc(NC(=O)N/N=C/c2ccc3ccccc3n2)cc1` the same measures were above 100 µM, above 100 µM, above 100 µM and above 100 µM.
For `S=C(N/N=C/c1ccc2ccccc2n1)Nc1cccc(Cl)c1`, in that order: 52.5 µM, 61.3 µM, 28.8 µM and 48.1 µM.
For `NC(=S)N/N=C/c1cc2cccnc2s1` the same measures were 6.29 µM, 100 µM, above 100 µM and above 100 µM.
As to `Fc1cccc(NC(=S)N/N=C/c2ccc3ccccc3n2)c1`, the half-inhibitory concentration (IC50) in the assay on HeLa amounted to 70.1 µM; in the assay with SGC-7901, 79.9 µM; in the assay on HL-60 it was 43.8 µM; with HT-29 it was 74.7 µM. In assay [1], the “inhibition (active/not active)” value is “inactive”.
For the molecule `S=C(N/N=C/c1ccc2ccccc2n1)Nc1ccc(Br)cc1`, the IC50 stood at 56.8 µM with HeLa, 69.4 µM with SGC-7901, 27.5 µM with HL-60 and 54.4 µM in the assay with HT-29.
With `CN(C)C(=S)N/N=C/c1nc2ccccc2c2ncccc12`, the IC50 with HeLa amounted to 1.72 µM; in the assay with SGC-7901 it was 0.04 µM; in the assay with HL-60 it was 0.43 µM; with HT-29 it was 0.04 µM. The “inhibition (active/not active)” value in assay [1] is “Active”.
As to `FC(F)(F)c1ccccc1NC(=S)N/N=C/c1ccc2ccccc2n1`, the IC50 worked out at 18.8 µM with HeLa, 20.7 µM with SGC-7901, 13.2 µM in the assay with HL-60 and 18.1 µM in the assay with HT-29.
With `COc1cccc(NC(=S)N/N=C/c2ccc3ccccc3n2)c1`, the IC50 with HeLa amounted to 74.5 µM; in the assay on SGC-7901 it was 79.4 µM; in the assay on HL-60 it was 71.2 µM; in the assay with HT-29, 82.4 µM.
Consider `COc1ccc(NC(=S)N/N=C/c2ccc3ccccc3n2)cc1`, for which the IC50 was determined as 72.6 µM with HeLa, 89.6 µM with SGC-7901, 43.8 µM with HL-60 and 82.3 µM in the assay with HT-29.
Take `CN(C)C(=S)N/N=C/c1ccc2cccnc2n1`: the IC50 in the assay on HeLa was 0.97 µM; in the assay with SGC-7901 it was 0.63 µM; in the assay with HL-60 it was 0.56 µM; in the assay with HT-29, 0.41 µM. Moreover, the “inhibition (active/not active)” value in assay [1] was “Active”.
For `NC(=S)N/N=C/c1cc2ccccc2s1`, in that order: 6.77 µM, above 100 µM, above 100 µM, 99.2 µM and “inactive”.
With `CN(C)C(=S)N/N=C/c1nc2ccccc2s1`, the IC50 with HeLa was 2.1 µM; in the assay with SGC-7901 it was 0.83 µM; in the assay on HL-60, 3.68 µM; with HT-29, 0.25 µM. For the same molecule, the “inhibition (active/not active)” value in [1] is “Active”.
Consider `CN(C)C(=S)N/N=C/c1cnc2ccccc2n1`, for which the IC50 in the assay with HeLa came to 0.75 µM; in the assay on SGC-7901, 0.17 µM; in the assay on HL-60 it was 0.09 µM; with HT-29, 0.45 µM. In addition, the “inhibition (active/not active)” value in assay [1] is “Active”.
For `NC(=S)N/N=C/c1nc2ccccc2c2ncccc12`, in that order: 21.9 µM, 7.36 µM, above 100 µM, 11.5 µM and “Active”.
For `NC(=S)N/N=C/c1ccc2ccccc2n1`, in that order: 0.96 µM, 32.7 µM, above 100 µM, 100 µM and “inactive”.
`Cc1cccc(NC(=S)N/N=C/c2ccc3ccccc3n2)c1`: the IC50 in the assay with HeLa, with SGC-7901, in the assay with HL-60 and in the assay on HT-29 was above 100 µM in each case.
In the case of `Fc1ccc(NC(=S)N/N=C/c2ccc3ccccc3n2)cc1`, the IC50 in the assay on HeLa stood at 33.2 µM; in the assay with SGC-7901, 32.3 µM; with HL-60, 17 µM; with HT-29, 28.5 µM.
With `COc1cccc2c1C(=O)c1c(O)c3c(c(O)c1C2=O)C[C@@](O)(C(=O)CO)C[C@@H]3O[C@H]1C[C@H](N)[C@H](O)[C@H](C)O1` [DOXORUBICIN HYDROCHLORIDE], the IC50 stood at 23.8 µM in [2] and 44.9 µM in [3].
With `NC(=S)N/N=C/c1ccc2cccnc2n1`, the IC50 is above 100 µM in the assay on HeLa, above 100 µM in the assay with SGC-7901, above 100 µM in the assay with HL-60 and 12.8 µM in the assay on HT-29. Besides, the “inhibition (active/not active)” value in [1] was “inactive”.
On to `Cc1ccc(NC(=S)N/N=C/c2ccc3ccccc3n2)cc1`, for which the IC50 with HeLa came to 86 µM; with SGC-7901, 92.9 µM; in the assay on HL-60 it was 78.3 µM; in the assay on HT-29, 85.5 µM.
On to `CC[C@]1(O)C[C@H]2CN(CCc3c([nH]c4ccccc34)[C@@](C(=O)OC)(c3cc4c(cc3OC)N(C=O)[C@H]3[C@@](O)(C(=O)OC)[C@H](OC(C)=O)[C@]5(CC)C=CCN6CC[C@]43[C@@H]65)C2)C1` [VINCRISTINE], for which the IC50 is 0.84 µM in [4] and 0.01 µM in the assay on KB.
`S=C(N/N=C/c1ccc2ccccc2n1)Nc1ccccc1`: the IC50 with HeLa came out at 27.4 µM; with SGC-7901, 26.5 µM; in the assay on HL-60, 9.13 µM; in the assay on HT-29 it was 17 µM.
For `N#Cc1ccc(NC(=S)N/N=C/c2ccc3ccccc3n2)cc1`, in that order: 20 µM, 23.7 µM, 4.66 µM and 15.6 µM.
For `S=C(N/N=C/c1ccc2ccccc2n1)Nc1cccc(Br)c1`, in that order: 70 µM, 78.6 µM, 53.8 µM and 58.9 µM.
